Measurements as given in ChEMBL document CHEMBL3600329, “Synthesis, biological profiling and mechanistic studies of 4-aminoquinoline-based heterodimeric compounds with dual trypanocidal-antiplasmodial activity” (Bioorg Med Chem, 2015).

How the values were obtained:
[1] = test system: Trypanosoma brucei; test: Trypanocidal activity against bloodstream form of Trypanosoma brucei 221 assessed as inhibition of parasite growth at pH 7.4 after 48 hrs by Spectramax plate reader analysis; type: functional, organism-based; conditions: Trypanosoma brucei, 221, 48 h
Summary of the method: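 Bloodstream-form T. brucei strain 221 grown at 37 °C in modified Iscove's medium; log-phase cells diluted to 0.25 × 10^5 mL⁻¹, exposed to a range of compound concentrations in triplicate at 37 °C. Resazurin added after 48 h, read after a further 16 h. IC50 and IC90 = concentrations inhibiting growth 50% and 90%; mean of triplicate experiments ± SEM.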

[2] = Inhibition of beta-haematin formation by microplate reader analysis relative to hemin; type: physicochemical
Summary of the method: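 Haemin chloride (8 mM stock in DMSO) mixed with serial compound dilutions (0.5-32 mM) in 25% DMSO; formation initiated with 8 M acetate buffer pH 5.0, 18 h at 37 °C. Pellets washed with DMSO, β-haematin dissolved in 0.1 M NaOH, OD 400 nm read versus drug-free controls; BHIA50 expressed as compound equivalents relative to haemin, by linear regression.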

[3] = Selectivity index, ratio of IC50 for rat L6 cells to IC50 for chloroquine-resistant Plasmodium falciparum K1; type: toxicity, cell-based; conditions: read-out: Ratio IC50
Summary of the method: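 IC50 ratio, L6 over P. falciparum K1. L6 cells seeded at 1×10^4 mL⁻¹ with compound, 6 days at 37 °C, resazurin added, fluorescence after 8 h. Parasites in A+ erythrocytes (2.5% haematocrit, 1% parasitaemia) with twofold dilutions, 48 h at 37 °C in low-oxygen gas; growth read by LDH activity at 550 nm.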

[4] = test system: Plasmodium falciparum; test: Antiplasmodial activity against chloroquine-resistant Plasmodium falciparum K1 infected in human A+ erythrocytes assessed as inhibition of parasite growth after 48 hrs by LDH assay; type: functional, organism-based; conditions: K1, 48 h
Summary of the method: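 Ring-stage cultures in human A+ erythrocytes (RPMI 1640, A+ serum, D-glucose), 2.5% haematocrit, 1% parasitaemia; twofold serial dilutions in duplicate, DMSO ≤0.5% final. 48 h at 37 °C under 93% N2/3% O2/4% CO2. Growth read as lactate dehydrogenase activity (APAD, lactate, diaphorase, NBT; 550 nm); % inhibition vs controls; IC50 by linear regression; mean of triplicate experiments.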

[5] = Selectivity index, ratio of IC50 for rat L6 cells to IC50 for bloodstream form of Trypanosoma brucei 221; type: toxicity, cell-based; conditions: read-out: Ratio IC50
Summary of the method: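 IC50 ratio, L6 over T. brucei. L6 cells seeded at 1×10^4 mL⁻¹ with compound, 6 days at 37 °C, then resazurin, 8 h more, fluorescence read. Log-phase bloodstream T. brucei 221 in modified Iscove's medium at 0.25 × 105 mL⁻¹, compound range in triplicate, 37 °C; resazurin at 48 h, read after 16 h more.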

[6] = target: Trypanothione reductase (Trypanosoma brucei brucei, UniProt P39051); test: Inhibition of Trypanosoma brucei recombinant Trypanothione reductase assessed as decrease in (T[SH]2) formation using trypanothione disulfide as substrate after 15 mins by colorimetric analysis
[7] = test system: L6; test: Cytotoxicity against rat L6 cells assessed as inhibition of cell growth after 6 days by Spectramax fluorescence plate reader analysis; type: cell-based; conditions: L6, 144 h
Summary of the method: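 L6 rat skeletal myoblasts seeded at 1×10^4 mL⁻¹ in growth medium containing a range of compound concentrations, incubated 6 days at 37 °C; resazurin added, fluorescence read after a further 8 h. IC50 = concentration inhibiting growth by 50%; mean of triplicate experiments ± SEM.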

[8] = test system: Trypanosoma brucei; test: Selectivity index, ratio of IC50 for inhibition of Trypanosoma brucei recombinant Trypanothione reductase to IC50 for trypanocidal activity against bloodstream form of Trypanosoma brucei 221

Sequence of Trypanothione reductase (P39051 whole entry): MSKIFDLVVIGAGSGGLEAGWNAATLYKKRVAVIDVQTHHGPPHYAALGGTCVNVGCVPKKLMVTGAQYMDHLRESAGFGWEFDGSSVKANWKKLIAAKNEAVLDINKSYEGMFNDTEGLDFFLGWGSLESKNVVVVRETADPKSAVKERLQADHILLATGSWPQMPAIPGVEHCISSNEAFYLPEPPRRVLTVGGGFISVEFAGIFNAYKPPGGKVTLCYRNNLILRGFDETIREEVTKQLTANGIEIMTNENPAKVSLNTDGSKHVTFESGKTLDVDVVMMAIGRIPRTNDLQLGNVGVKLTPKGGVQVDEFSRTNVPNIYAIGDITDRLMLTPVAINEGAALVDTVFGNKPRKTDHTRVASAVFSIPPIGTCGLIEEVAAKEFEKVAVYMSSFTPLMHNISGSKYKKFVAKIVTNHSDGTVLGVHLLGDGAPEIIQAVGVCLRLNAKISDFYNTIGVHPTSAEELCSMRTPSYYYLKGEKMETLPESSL

| Compound | IC50 [1] [nM] | IC90 [1] [nM] | IC50 [2] [equiv] | selectivity ratio [3] | IC50 [4] [nM] | selectivity ratio [5] | IC50 [6] [nM] | IC50 [7] [nM] | Ratio IC50 [8] |
| --- | --- | --- | --- | --- | --- | --- | --- | --- | --- |
| CC1=CC2Cc3nc4cc(Cl)ccc4c(NCCCCCCCCNc4c5c(nc6ccccc46)CCCC5)c3C(C1)C2 (centres undefined) | 150 | 290 | 0.19 | 2.8 | 390 | 7.4 | 870 | 1110 | 6 |
| COc1cc2c(cc1OC)CC(CC1CCN(CCCNc3c4c(nc5cc(Cl)ccc35)CC3C=C(C)CC4C3)CC1)C2 (centres undefined) | 170 | 350 | 0.42 |  |  | 12 | 4880 | 2060 | 29 |
| CC1=CC2Cc3nc4cc(Cl)ccc4c(N)c3C(C1)C2 (centres undefined) [HUPRINE Y] |  |  | > 4 |  |  |  | 5000 |  | 8.2 |
